Here are results for one compound from ChEMBL document CHEMBL3286393 (J Med Chem, 2014).

In data set [1] the target is T1, Polyunsaturated fatty acid 5-lipoxygenase (Homo sapiens, UniProt P09917).
T1 sequence (P09917 whole entry): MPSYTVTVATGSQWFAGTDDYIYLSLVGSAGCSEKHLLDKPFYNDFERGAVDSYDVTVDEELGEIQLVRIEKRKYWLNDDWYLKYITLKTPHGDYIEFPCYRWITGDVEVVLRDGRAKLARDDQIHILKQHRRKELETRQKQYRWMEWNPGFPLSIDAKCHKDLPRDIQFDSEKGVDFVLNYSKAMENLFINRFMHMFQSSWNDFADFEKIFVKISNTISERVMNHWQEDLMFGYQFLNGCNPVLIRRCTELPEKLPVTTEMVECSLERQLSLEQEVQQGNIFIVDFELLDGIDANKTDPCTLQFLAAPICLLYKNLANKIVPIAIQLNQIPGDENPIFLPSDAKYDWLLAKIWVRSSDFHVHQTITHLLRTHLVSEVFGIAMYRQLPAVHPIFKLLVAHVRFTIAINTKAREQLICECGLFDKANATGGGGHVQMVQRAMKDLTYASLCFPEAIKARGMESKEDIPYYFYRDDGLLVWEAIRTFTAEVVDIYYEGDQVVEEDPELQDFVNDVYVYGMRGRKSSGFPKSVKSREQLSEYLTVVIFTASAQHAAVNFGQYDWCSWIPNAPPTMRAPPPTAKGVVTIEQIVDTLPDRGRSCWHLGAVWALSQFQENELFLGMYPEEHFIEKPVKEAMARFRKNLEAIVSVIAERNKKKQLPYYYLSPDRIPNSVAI
Description: Inhibition of human recombinant 5-LO expressed in Escherichia coli Bl21 (DE3) using arachidonic acid as substrate preincubated for 10 mins measured after 10 mins by RP-HPLC analysis. The method in brief: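 5-LO expressed from pT3-5LO in E. coli BL21(DE3), semi-purified on ATP-agarose, diluted in PBS with 1 mM EDTA and 1 mM ATP. Preincubated with compound 10 min at 4 °C, then 30 s at 37 °C. Started with 2 mM CaCl2 plus 20 μM arachidonic acid; 10 min at 37 °C; ice-cold methanol stop. Three to four experiments.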

A further data set concerns LNCaP. In words: Cytotoxicity against human LNCAP cells assessed as cell viability after 24 hrs by MTT assay. The data set is classed as cell-based. In outline: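 LNCaP seeded at 10⁴ cells/well and exposed 24 h. MTT added, then 4 h at 37 °C, 5% CO2, dark. Medium removed and formazan dissolved in DMSO; absorbance at 570 nm.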
In general terms: Tetrazolium assays rely on reduction of a dye to a coloured formazan, in cell work by metabolically active cells.

Data set [2] has as its target T1, Polyunsaturated fatty acid 5-lipoxygenase. In words: Inhibition of 5-LO in human neutrophils using arachidonic acid as substrate preincubated for 15 mins measured after 10 mins by HPLC analysis. In outline:
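Fresh human neutrophils, 1 × 10⁷/mL in PBS pH 7.4 with 1 mM CaCl2 and 1 mg/mL glucose, preincubated 15 min at 37 °C. LTB4, its all-trans isomers and 5-H(P)ETE by HPLC.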

The target of a further data set is T2, Prostaglandin E synthase (Homo sapiens, UniProt O14684).
T2 sequence (O14684 whole entry): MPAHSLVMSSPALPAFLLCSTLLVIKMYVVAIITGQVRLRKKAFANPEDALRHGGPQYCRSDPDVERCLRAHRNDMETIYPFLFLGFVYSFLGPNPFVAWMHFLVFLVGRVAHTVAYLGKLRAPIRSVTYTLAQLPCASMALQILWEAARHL
Description: Inhibition of mPGES1-mediated PGE2 production in microsomes of IL-1beta stimulated human A549 cells preincubated for 15 mins by RP-HPLC analysis. The data set is classed as cell-based. The following applies: read-out: IC50. The method in brief: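 mPGES-1 source: microsomes of A549 cells treated 48 h with IL-1β 2 ng/mL, at 25−50 μg protein/mL in 0.1 M potassium phosphate pH 7.4 with 2.5 mM glutathione. Compound preincubation 15 min at 4 °C; PGH2 (20 μM final) for 1 min; FeCl2/citric acid stop with 11β-PGE2 internal standard. PGE2 by RP-HPLC.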

Data set [3] can be described thus: Aqueous stability of the compound in at 2 uM in 10 mM aqueous ammonium bicarbonate at pH 7.9 assessed as formation of trans-6-(4'-hydroxy-3'-methoxyphenyl)-2,4-dioxo-5-hexenal measured as residual amount of compound by reversed phase liquid chromatography-coupled mass spectrometry. The following applies: buffer, pH 7.9, 2 µM. In kind it is physicochemical. In outline:
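Compounds at 2 μM in 10 mM aqueous ammonium bicarbonate pH 7.9, incubated 30 min at 37 °C. Analysed by UPLC-MS on a C18 column, gradient acetonitrile/water with 0.07% formic acid, at 0.7 mL/min. Residual amount given as % of control; three to four independent experiments.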

The test system of a further data set is PBMC. Description: Cytotoxicity against human PBMCs assessed as cell viability after 24 hrs by MTT assay. In kind it is cell-based. The method in brief:
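Human PBMC (2 × 10⁵/well), 24 h exposure. MTT then 4 h at 37 °C in darkness. Formazan solubilized with 10% SDS in 20 mM HCl; absorbance 550 nm. Viability relative to untreated cells; IC50 derived.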

The subject of data set [4] is Radical scavenging activity. Description: Antioxidant activity assessed as DPPH free radical scavenging activity at 10 uM after 30 mins […] by spectrophotometric analysis. The data set is classed as functional. (In general: Loss of DPPH colour is used to gauge radical scavenging.)
The target in data set [5] is T3, Polyunsaturated fatty acid lipoxygenase ALOX12 (Homo sapiens) (UniProt P18054).
T3 sequence (whole entry): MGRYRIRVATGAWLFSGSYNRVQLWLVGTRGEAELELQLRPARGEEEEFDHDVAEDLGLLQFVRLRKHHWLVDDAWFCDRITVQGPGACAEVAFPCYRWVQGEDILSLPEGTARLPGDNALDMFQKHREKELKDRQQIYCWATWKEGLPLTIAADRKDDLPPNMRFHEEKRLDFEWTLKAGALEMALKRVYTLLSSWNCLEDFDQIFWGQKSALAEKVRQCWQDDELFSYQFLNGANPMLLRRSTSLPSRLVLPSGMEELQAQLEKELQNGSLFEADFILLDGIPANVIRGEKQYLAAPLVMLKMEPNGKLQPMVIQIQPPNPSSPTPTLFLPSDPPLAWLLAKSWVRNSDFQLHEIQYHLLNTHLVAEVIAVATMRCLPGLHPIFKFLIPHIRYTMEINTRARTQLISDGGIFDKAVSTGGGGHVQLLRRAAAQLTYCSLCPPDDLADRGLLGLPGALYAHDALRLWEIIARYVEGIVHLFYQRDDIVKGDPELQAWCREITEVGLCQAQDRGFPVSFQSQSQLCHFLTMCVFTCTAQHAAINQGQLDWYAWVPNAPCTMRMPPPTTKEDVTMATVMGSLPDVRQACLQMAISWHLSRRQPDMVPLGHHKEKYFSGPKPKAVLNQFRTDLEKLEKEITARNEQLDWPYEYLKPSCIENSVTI
Description: Inhibition of 12-LO in human neutrophils assessed as residual activity relative to control. As to conditions: values are per cent of control.

The target of data set [6] is T4, Prostaglandin G/H synthase 1 (Ovis aries) (UniProt P05979).
T4 sequence (whole entry): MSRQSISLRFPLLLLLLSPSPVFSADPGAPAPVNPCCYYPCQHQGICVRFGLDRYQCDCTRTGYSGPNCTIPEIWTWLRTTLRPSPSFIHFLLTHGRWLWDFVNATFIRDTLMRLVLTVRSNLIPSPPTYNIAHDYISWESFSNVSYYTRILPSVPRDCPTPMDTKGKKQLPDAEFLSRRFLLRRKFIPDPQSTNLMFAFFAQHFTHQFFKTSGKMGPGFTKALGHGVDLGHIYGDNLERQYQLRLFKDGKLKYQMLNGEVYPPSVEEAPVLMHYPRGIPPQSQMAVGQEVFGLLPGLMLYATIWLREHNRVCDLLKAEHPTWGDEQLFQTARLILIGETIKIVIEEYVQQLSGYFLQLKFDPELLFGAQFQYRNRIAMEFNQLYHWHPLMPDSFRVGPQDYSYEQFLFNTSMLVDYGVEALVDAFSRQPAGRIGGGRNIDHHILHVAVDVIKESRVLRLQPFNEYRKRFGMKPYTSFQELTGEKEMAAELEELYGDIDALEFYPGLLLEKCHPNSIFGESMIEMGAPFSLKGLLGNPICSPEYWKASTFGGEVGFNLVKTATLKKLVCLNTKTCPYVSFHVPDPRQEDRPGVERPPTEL
In words: Inhibition of purified ovine COX-1 assessed as residual activity by measuring formation of 12-HHT from arachidonic acid preincubated at 10 uM for 5 mins before substrate addition measured after 5 mins by HPLC analysis relative to control. In outline:
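Purified ovine COX-1 (50 units) in 100 mM Tris pH 8 with 5 mM glutathione, 5 μM hemoglobin and 100 μM EDTA. Preincubated 5 min at 4 °C then 1 min at 37 °C. 5 μM arachidonic acid added; 12-HHT extracted after 5 min and measured by HPLC. Residual activity at 10 μM, three independent experiments.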

Data set [7] concerns the target Prostaglandin G/H synthase 1 (Homo sapiens, UniProt P23219). Description: Inhibition of COX1-mediated PGE2 production in human platelets assessed as formation of 12-HHT using arachidonic acid as substrate preincubated for 5 mins measured after 5 mins by RP-HPLC analysis. In outline: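 Washed human platelets, 10⁸/mL in PBS pH 7.4 with 1 mM CaCl2: 5 min compound preincubation at room temperature, then 1 min at 37 °C. Arachidonic acid 5 μM added; 5 min at 37 °C. 12-HHT extracted and measured by RP-HPLC.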

The source made the active and inactive calls. The calls are words filed in the database; no cut-off is given here.

Prostaglandin G/H synthase 1, sequence (P23219 whole entry): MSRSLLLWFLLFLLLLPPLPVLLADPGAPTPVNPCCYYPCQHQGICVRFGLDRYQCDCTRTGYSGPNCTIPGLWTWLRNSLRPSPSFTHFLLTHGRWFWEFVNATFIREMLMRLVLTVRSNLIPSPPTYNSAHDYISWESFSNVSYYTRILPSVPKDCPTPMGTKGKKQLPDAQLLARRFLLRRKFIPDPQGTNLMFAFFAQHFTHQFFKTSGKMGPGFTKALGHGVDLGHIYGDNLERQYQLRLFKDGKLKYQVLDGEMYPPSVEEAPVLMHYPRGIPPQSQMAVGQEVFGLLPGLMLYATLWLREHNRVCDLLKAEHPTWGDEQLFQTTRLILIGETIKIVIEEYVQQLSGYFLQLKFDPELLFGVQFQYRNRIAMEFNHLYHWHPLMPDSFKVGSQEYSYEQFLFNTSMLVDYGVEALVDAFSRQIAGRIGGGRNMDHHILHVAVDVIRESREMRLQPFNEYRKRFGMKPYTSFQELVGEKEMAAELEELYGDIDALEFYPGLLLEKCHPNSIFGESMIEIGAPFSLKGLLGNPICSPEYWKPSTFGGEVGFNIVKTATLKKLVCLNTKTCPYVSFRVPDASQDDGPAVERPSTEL

With `COc1cc(/C=C/C(=O)CC(=O)/C=C/c2cc(F)c(O)c(OC)c2)cc(F)c1O`, the IC50 – broadly, the point on the concentration scale where inhibition reaches its midpoint – in data set [1] is 0.4 µM; in the data set with LNCaP, over 50 µM; in data set [2], 10 µM; on Prostaglandin E synthase it was 8.7 µM; with PBMC, over 50 µM; in [7], 7.5 µM. Also, the Stability result in data set [3] is given as “Unstable”. For the same compound, the Activity in data set [4] came out at 61.4%. Besides, the residual activity (commonly what remains of the control signal, in per cent) in data set [5] turned out to be 69.7%. The inhibition entry in data set [6] is “inactive”.
